Calls of active or inactive are those of the source. The calls are words filed in the database; no cut-off is given here.
Legend:
[1] = system: Stomach; assay: Inhibition of electrical field stimulation-induced neurogenic contractions in New Zealand white rabbit gastric fundus smooth muscle; format: functional
[2] = system: Stomach; assay: Inhibition of neostigmine-induced neurogenic contractions in New Zealand white rabbit gastric fundus smooth muscle; format: functional, tissue-based; settings: Oryctolagus cuniculus
In short: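 Longitudinal gastric fundus strips (about 15–20 mm × 2 mm) from New Zealand white rabbits (2.5–3 kg), taken after i.v. pentobarbital. Strips were held in Krebs–Henseleit organ baths at 1 g basal tension and equilibrated 60 min. Contractions were evoked by electrical field stimulation through platinum electrodes (1 ms pulses, 60 V, 8 Hz) with neostigmine 10^-6 M. Compounds were dissolved in DMSO.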

[3] = system: Stomach; assay: Reversal of inhibition of electrical field stimulation-induced neurogenic contractions in New Zealand white rabbit gastric fundus smooth muscle in presence of glibenclamide; format: functional, Oryctolagus cuniculus
[4] = system: Stomach; assay: Myorelaxant activity against noradrenaline-induced contractions in New Zealand white rabbit gastric fundus smooth muscle; format: functional, Oryctolagus cuniculus
In short: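 Longitudinal fundus strips (15-20 mm x 2 mm) were equilibrated 60 min at 1 g basal tension in Krebs-Henseleit solution, with the solution changed every 15 min. L-NAME 10^-4 M and indomethacin 10^-5 M were added 20 min before precontraction. Strips were precontracted with noradrenaline 10^-5 M. Compounds in DMSO were added cumulatively, each step after a plateau. pD2 and Em (at 3 x 10^-4 M) are mean ± S.E., n = 6.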

[5] = system: Stomach; assay: Myorelaxant activity against noradrenaline-induced contractions in New Zealand white rabbit gastric fundus smooth muscle in presence of glibenclamide; format: functional, tissue-based; settings: Oryctolagus cuniculus

Row | Structure (SMILES) | Activity ([1]; Oryctolagus cuniculus) | Activity [2] | pD2 [1] | Emax ([1]; Oryctolagus cuniculus, Stomach) [%] | inhibition (INH) [3] [%] | pD2 [4] | Emax ([4]; Oryctolagus cuniculus, Stomach) [%] | Activity [5]
1 | CN1[C@@H]2CC[C@H]1CC(OC(=O)[C@H](CO)c1ccccc1)C2 (some centres undefined) | Active | Active | – | – | – | – | – | –
2 | NC1=N[C@H](O)[C@H]2[C@H]3O[C@]4(O)O[C@@H]([C@@H](O)[C@@]2(N1)[C@@H]4O)[C@]3(O)CO | Active | – | – | – | – | – | – | –
3 | CC(N/C(=N\C#N)Nc1ccncc1)C(C)(C)C (centres undefined) [PINACIDIL ANHYDROUS] | – | – | 7.49 | 76.3 | 32.18 | 5.03 | 71.2 | Active

Reference: ChEMBL document CHEMBL1149791, “Evaluation of myorelaxant activity of 7-substituted hexahydroquinoline derivatives in isolated rabbit gastric fundus” (2008)
